# Lmaj promast: inhibitors of Leishmania major promastigote growth; 200,000 tested, 9% active; AID 1063; inhibition, % at 10 µM; Leishmania major promastigotes, resazurin fluorescence viability; in the data active = inhibition above about 50%;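 note: promastigotes grown with compound for 44 hours at 28 °C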
# Autophagy HCS: alters autophagy in cells. MEF GFP-LC3 puncta imaging; test concentration mostly 10 µM. calls only at 10 µM (by protocol). 190,000 tested, 0.98% active. AID 463193;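 active = percentage of spot-positive cells more than 3 SD above its plate mean, without a fluorescence outlier flag or 80% toxicity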;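 note: spot-positive cell cutoff set from DMSO-treated cells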
# PTEN del growth: suppresses growth of cells with PTEN deletion; AID 827; viability, % at 10 µM; HCT116 PTEN-null viability, CellTiter-Glo, 60 h; hits give low values; 140,000 tested, 1.2% active;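 active = viability at or below a set limit, 4 SD under the median of all tested compounds, cut at about 3.7% in these data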;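 note: PTEN knockout HCT116 line with beta catenin targeted HCT116 as companion control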
# Dynein cargo inh: dynein cargo transport inhibition | 220,000 tested, 0.47% active | 3617.4 mouse cells, GR-EGFP nuclear translocation imaging; test concentration mostly 20 µM; stimulated with dexamethasone, 1 µM; hits give low values | z-score, hits read low | AID 1381;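 active = plate z-score of nuclear minus cytoplasmic receptor signal below a set negative limit, without overly bright fluorescence or cell loss, cut at about -3.5 in these data, passing the limit was not always enough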;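 note: z-score of nuclear minus cytoplasmic ring GR-EGFP intensity difference per well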
#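 Buffer or medium: tetracycline-free induction medium containing charcoal-stripped FBS / Reagent: dexamethasone agonist, 1.0 µM final, for 30 min / Technique: automated 10x imaging of fixed Hoechst-stained cells / Times: induction 48 h, compound 1 h, agonist 30 min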
# HCT116 bCat-KO: beta-catenin-lacking colon tumor cell growth suppression; HCT116 beta-catenin knockout viability, CellTiter-Glo, 60 h; hits give low values; viability, % at 10 µM; 140,000 tested, 1.5% active; AID 818;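 active = viability at or under a set limit, the compound median less 4 SD, cut at about 6% in these data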;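 note: 0% = Hyamine 1622 control at 20 µM and 100% = untreated cell control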
# * hit, by the source's call; i = inactive; · = no result shown; + = active, no number. Sampled rows, rich in hits. Any-hit rate of the full collection: about 9.2%.
SMILES,Lmaj promast,Autophagy HCS,PTEN del growth,Dynein cargo inh,HCT116 bCat-KO
CC1CCN(CCOc2ccc(Cl)c(Cl)c2)CC1,88*,i,90,-0.56,73
Cc1ccc(NC(=S)N(CCCN2CCCC2)Cc2cccn2Cc2ccc(Cl)cc2)cc1C,101*,i,·,-1.2,·
CC(C)(C)c1ccccc1OCCCCN1CCCC1,99*,i,79,1.4,74
O=C(Nc1ccc(F)cc1)c1nc[nH]c1C(=O)Nc1ccccc1[N+](=O)[O-],-7,i,1.6*,-0.011,2.8*
COc1cc2c3c(c1)C1(C(=O)N3C(C)(C)C=C2C)C(C#N)=C(N)Oc2cc(C)oc(=O)c21 (stereo not given),-6,i,93,0.082,89
O=C(COC(=O)C1CC(=O)N(Cc2ccccc2)C1)Nc1ccccc1F (stereo not given),8,i,·,0.24,·
Cc1ccc(C(C(=O)NCc2ccco2)N(C(=O)CNC(=O)c2cccs2)c2c(C)cc(C)cc2C)cc1 (stereo not given),37,+,4,-0.49,9
Cc1cc(C)n(-c2nc(Nc3ccccc3C(F)(F)F)nc(-n3nc(C)cc3C)n2)n1,100*,i,3.5*,0.25,2.9*
COc1cc(NC(=O)c2ccc([N+](=O)[O-])o2)ccc1NC(=O)c1cccs1,100*,i,·,-0.64,·
O=C(NCc1ccccc1)/C(=C/c1ccc(OC(F)F)cc1)c1ccccc1,46,i,69,0.7,70
O=C1CC(/C=C/c2ccccc2)(C(=O)NC2CCCC2)N1c1ccc(S(=O)(=O)N2CCCC2)cc1 (stereo not given),39,i,73,-0.3,84
Cc1cnc(C)c(N2CCN(Cc3nc(-c4ccccc4)no3)CC2)n1,-6,i,·,0.31,·
CCN(CC)CCn1c(NCc2nc3ccccc3n2Cc2ccccc2)nc2ccccc21,100*,i,38,-0.8,47
Cc1cc(C)nc(NS(=O)(=O)c2ccc(NS(=O)(=O)c3ccsc3)cc2)n1,·,·,·,-0.2,·
OC(COc1c(Cl)cc(Cl)cc1Cl)CN1CCCCC1 (stereo not given),97*,i,92,-1.3,81
C=C(C)C1CCC(C)=C1COC(=O)Nc1ccccc1 (stereo not given),96*,i,82,0.046,69
CN1Cc2ccccc2CC1CNCc1c(C(=O)N2CCCC2)nc2ccccn12 (stereo not given),-4,i,·,-0.24,·
COC(=O)c1c(C)oc(C)c1S(=O)(=O)N(Cc1ccccc1)C(C)C,·,·,·,0.97,·
[O-]/C(=C(\C(=S)NCc1ccccc1)[n+]1ccccc1)c1ccc(Cl)s1,-9,i,·,-0.061,·
Oc1c(C(c2ccccn2)N2CCC(Cc3ccccc3)CC2)cc(Cl)c2cccnc12 (stereo not given),99*,i,·,-0.93,·
Cc1ccccc1N/N=C/c1sc(=O)n(Cc2cccc(C(=O)O)c2)c1Cl,·,·,·,2.4,·
CCc1ccc(-c2cc(C(=O)NN3CCOCC3)c3ccccc3n2)cc1,5,i,93,-0.19,83
O=C(CNC(=O)c1ccccc1F)Nc1ccccc1C(F)(F)F,-7,i,·,-0.18,·
CN(C)c1ccc(C(=S)N2CCCCCC2)cc1,76*,i,·,0.34,88
O=[N+]([O-])c1ccc(NC2CCCC2)cc1,43,i,84,0.29,68
SMILES,Lmaj promast,Autophagy HCS,PTEN del growth,Dynein cargo inh,HCT116 bCat-KO
COc1ccc(OCC(O)CN2CCN(c3ncccn3)CC2)cc1 (stereo not given),-8,i,92,0.14,94
Cc1ccc(-c2csc3ncnc(Nc4ccc(N5CCOCC5)cc4)c23)cc1,22,i,32,3.2,38
O=C(CCN1C(=O)c2cccc3cccc(c23)C1=O)Nc1ccon1,-6,i,·,-0.44,·
CN(C)CCNC(=O)/C(=C/c1ccc(-c2cccc([N+](=O)[O-])c2)o1)NC(=O)c1ccccc1,46,i,29,-0.54,39
COc1cc(NC(=O)c2ccc3c(c2)OCCO3)ccc1NC(=O)c1cccs1,-7,i,·,-0.7,·
O=C(N/N=C/c1ccc([N+](=O)[O-])o1)C1CC1,100*,i,·,-1.3,·
Cc1ccc(N(C(=O)Cc2cccs2)C(C(=O)NC2CCCCC2)c2ccccn2)cc1C (stereo not given),36,i,80,0.21,67
c1ccc(-c2nnc(-c3ccccn3)nc2NC2CCCCC2)cc1,100*,i,7,-0.4,4.0*
COc1cc(NC(=O)COC(=O)/C=C/c2c(C)nn(-c3ccc(F)cc3)c2Cl)cc(OC)c1,64*,i,67,-0.97,60
CCOC(=O)C(C)(C)N(Cc1ccc(Cl)cc1)S(=O)(=O)c1ccc(Cl)c([N+](=O)[O-])c1,99*,i,1.6*,-1.7,1.1*
CCOC(=O)c1sc2nc(CN3CCCCC3)nc(Cl)c2c1C,5,i,·,0.41,·
COc1cc(C2NCCc3c2[nH]c2ccccc32)ccc1OC(C)C (stereo not given),7,i,·,0.52,·
O=C(CSc1nc2ccccc2c(=O)n1CCCN1CCOCC1)c1c[nH]c2ccccc12,53*,+,·,0.92,·
COc1ccc(CC2(CO)CCN(Cc3ccc4nsnc4c3)CC2)cc1,88*,i,·,-0.026,·
O=S(=O)(c1ccc(NC(=S)NCc2ccco2)cc1)N1CCCC1,52*,i,93,0.22,90
CC(=O)N1CCN(Cc2nc(-c3cccc(Cl)c3)no2)CC1,-6,i,·,0.19,·
Cc1ccccc1NC(=S)N(CCc1c(C)[nH]c2ccc(F)cc12)Cc1ccncc1,98*,i,·,-0.74,·
CC(C)(C)NC(=O)C(c1ccccn1)N(C(=O)C1CSC(=O)C1)c1cccc(F)c1 (stereo not given),0,i,·,-0.45,·
CC1CCc2c(sc(NC(=O)CSc3ncnc4c3cnn4-c3ccccc3Cl)c2C#N)C1 (stereo not given),8,i,69,-0.076,62
CCO[C@@H]1OC(C(=O)N2CCCCCCC2)=C[C@H](c2ccc(C(F)(F)F)cc2)[C@H]1CCCO,-2,i,·,-1.5,·
O=C1S/C(=C/c2ccc(N3CCOCC3)o2)C(=O)N1Cc1c(F)cccc1Cl,85*,i,79,-0.73,84
Cc1ccc(NC(=S)N(CCCN2CCCC2)Cc2cccn2Cc2ccc(Cl)cc2)cc1Cl,100*,+,·,0.62,·
O=C(CNC(=O)c1cnccc1C(F)(F)F)c1cccc(Cl)c1,·,·,·,-0.14,·
Cc1cc(C)nc(NC(=O)Cc2ccc(Br)cc2)n1,3,i,·,0.65,·
CCS(=O)(=O)N1Cc2ccccc2CC1C(=O)Nc1nc2ccccc2s1 (stereo not given),67*,i,74,0.42,80
SMILES,Lmaj promast,Autophagy HCS,PTEN del growth,Dynein cargo inh,HCT116 bCat-KO
CCN(CC)S(=O)(=O)c1ccc(C(=O)NC(C)(C)C)cc1,8,i,·,0.12,·
CC(=O)N1CCc2cc(Br)cc(S(=O)(=O)NCCCN3CCCC(C)C3)c21 (stereo not given),100*,i,68,-0.14,63
CCC(CC)NCc1ccc2c(c1)c1ccccc1n2CC,95*,i,·,0.95,·
O=C(NC1CCCCC1)C(c1ccccc1)N1CCc2ccccc21 (stereo not given),50*,i,51,0.035,54
CC(C)C(=O)Nc1cccc(S(=O)(=O)c2cccc(NC(=O)C(C)C)c2)c1,66*,i,71,0.64,70
O=C(Oc1ccc(Cl)c2cccnc12)c1ccco1,99*,i,6,0.64,5.3*
O=C(O)CCCNC(=O)/C(=C\c1ccc(Cl)cc1)NC(=O)c1ccccc1Br,1,i,·,-0.54,·
